The nature of test [1]: Synergistic agonist activity at Wnt/beta-catenin (unknown origin) expressed in Wnt-3A conditioned media stimulated with HEK293 cells incubated for 24 hrs by firefly luciferase based TOPflash reporter assay. Type of test: cell-based. As to conditions: Homo sapiens, HEK293, 24 h. A digest of the protocol: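 HEK293 cells stably transfected with TOPFlash reporter, stimulated with Wnt3A conditioned media plus compound for 24 h. Luciferase activity then read by Bright-Glo luminescence. EC50 (µM) derived, given as mean ± standard deviation.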
(A reporter such as luciferase makes a cellular process visible.)

In test [2] the target is ADP-ribosylation factor GTPase-activating protein 1 (Rattus norvegicus) (UniProt Q62848). Description: Inhibition of poly-histidine tagged full-length rat ARFGAP1 expressed in Sf9 cells assessed as remaining enzyme activity at 20 uM using purified WT ARF1 pre-loaded with [gamm-32P]-labeled GTP incubated for 5 mins before ARF1-GTP addition followed by 25 mins incubation by scintillation counting method.

The target is the same in test [3]. Description: Inhibition of poly-histidine tagged full-length rat ARFGAP1 expressed in Sf9 cells assessed as remaining enzyme activity at 10 uM using purified WT ARF1 pre-loaded with [gamm-32P]-labeled GTP incubated for 5 mins before ARF1-GTP addition followed by 25 mins incubation by scintillation counting method.
The subject of test [4] is HEK293. Description: Potency index, ratio of EC50 for QS11 to EC50 for test compound for synergistic agonist activity at Wnt/beta-catenin (unknown origin) expressed in Wnt-3A conditioned media stimulated with HEK293 cells incubated for 24 hrs by firefly luciferase based TOPflash reporter assay. To be noted: Homo sapiens. Type of test: cell-based.

The structures appear in SMILES notation.

Sequence of ADP-ribosylation factor GTPase-activating protein 1 (Rattus norvegicus) (Q62848 whole entry): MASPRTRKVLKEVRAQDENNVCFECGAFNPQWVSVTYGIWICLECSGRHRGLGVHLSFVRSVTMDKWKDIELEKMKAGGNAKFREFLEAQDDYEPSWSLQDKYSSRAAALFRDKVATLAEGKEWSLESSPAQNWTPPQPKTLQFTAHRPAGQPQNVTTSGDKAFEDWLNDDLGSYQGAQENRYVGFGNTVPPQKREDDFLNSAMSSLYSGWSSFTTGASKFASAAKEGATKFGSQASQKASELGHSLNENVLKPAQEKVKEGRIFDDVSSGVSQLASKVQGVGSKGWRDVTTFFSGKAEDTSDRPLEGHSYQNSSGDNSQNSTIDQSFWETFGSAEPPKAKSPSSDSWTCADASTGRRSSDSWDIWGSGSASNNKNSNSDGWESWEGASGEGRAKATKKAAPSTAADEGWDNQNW

In the case of `COc1cc(OC)cc(Oc2nc(N[C@H](CO)Cc3ccccc3)c3ncn(Cc4ccc(-c5ccccc5)cc4)c3n2)c1`, in test [1], the EC50 is 1.9 µM. Also, the Activity was 11% in test [2] and 24% in test [3].
Take `COC(=O)[C@H](Cc1ccccc1)Nc1nc(Oc2ccc3c(c2)OCO3)nc2c1ncn2Cc1ccc(-c2ccccc2)cc1`: in test [1], the concentration giving a half-maximal response (EC50) came to 1.1 µM. In addition, the Activity in test [2] came to 18%; in test [3] it was 31%.
For `FC(F)(F)c1cccc(Oc2nc(NCc3cccc4ccccc34)c3ncn(Cc4ccc(-c5ccccc5)cc4)c3n2)c1`, in that order: 18 µM, 12% and 16%.
In the same order, the values of `c1ccc(-c2ccc(Cn3cnc4c(NCc5cccc6ccccc56)nc(Oc5ccc6c(c5)CCC6)nc43)cc2)cc1` are over 100 µM, 63% and 74%.
In the case of `Cc1ccccc1-c1ccc(Cn2cnc3c(N[C@H](CO)Cc4ccccc4)nc(Oc4ccc5c(c4)CCC5)nc32)cc1`, in test [1], the concentration for a half-maximal effect (EC50) was over 100 µM. Moreover, the Activity worked out at 41% in test [2] and 56% in test [3].
Consider `c1ccc(CCNc2nc(Oc3ccc4c(c3)CCC4)nc3c2ncn3Cc2ccc(-c3ccccc3)cc2)cc1`, for which the concentration for a half-maximal effect (EC50) in test [1] is over 100 µM. The Activity was 50% in test [2] and 60% in test [3].
Take `COC(=O)[C@H](Cc1ccccc1)Nc1nc(Oc2cccc3ccccc23)nc2c1ncn2Cc1ccc(-c2ccccc2)cc1`: in test [1], the EC50 came to 3.4 µM. The Activity in test [2] amounted to 12%; in test [3] it was 21%.
For `OC[C@H](Cc1ccccc1)Nc1nc(Oc2ccc3c(c2)CCC3)nc2c1ncn2CCOCc1ccccc1`, in test [1], the EC50 is over 100 µM. In addition, the Activity in test [2] was 109%; in test [3] it was 106%.
For `COc1ccc(-c2ccc(Cn3cnc4c(N[C@H](CO)Cc5ccccc5)nc(Oc5ccc6c(c5)CCC6)nc43)cc2)cc1`, in that order: over 100 µM, 34% and 42%.
As for `FC(F)(F)c1cccc(Oc2nc(NCCc3ccccc3)c3ncn(Cc4ccc(-c5ccccc5)cc4)c3n2)c1`, the EC50 in test [1] was over 100 µM. Moreover, the Activity in test [2] was found to be 33%; in test [3] it was 41%.
For `c1ccc(CCNc2nc(Oc3cccc4ccccc34)nc3c2ncn3Cc2ccc(-c3ccccc3)cc2)cc1`, in that order: over 100 µM, 20% and 32%.
Turning to `c1ccc(-c2ccc(Cn3cnc4c(NCc5cccc6ccccc56)nc(Oc5ccc6ccccc6c5)nc43)cc2)cc1`, the concentration for a half-maximal effect (EC50) in test [1] is over 100 µM. In addition, the results for the Activity in test [2] and in test [3] were 31% and 53%, respectively.
Take `OC[C@H](Cc1ccccc1)Nc1nc(Oc2ccc3c(c2)CCC3)nc2c1ncn2-c1ccc(-c2ccccc2)cc1`: in test [1], the half-maximal effective concentration (EC50) is over 100 µM. Moreover, the figures for the Activity in test [2] and in test [3] were 32% and 50%, respectively.
On to `Cc1ccccc1Cn1cc(Cn2cnc3c(N[C@H](CO)Cc4ccccc4)nc(Oc4ccc5c(c4)CCC5)nc32)nn1`, for which, in test [1], the EC50 is over 100 µM. In addition, the Activity stood at 27% in test [2] and 50% in test [3].
For `OC[C@H](Cc1ccccc1)Nc1nc(Oc2ccc3c(c2)CCC3)nc2c1ncn2Cc1ccccc1`, in that order: over 100 µM, 113% and 117%.
Turning to `O=[N+]([O-])c1ccc(Cn2cc(Cn3cnc4c(N[C@H](CO)Cc5ccccc5)nc(Oc5ccc6c(c5)CCC6)nc43)nn2)cc1`, the EC50 in test [1] was over 100 µM. Moreover, the values for the Activity in test [2] and in test [3] were 45% and 58%, respectively.
`c1ccc(CCNc2nc(Oc3ccc4c(c3)OCO4)nc3c2ncn3Cc2ccc(-c3ccccc3)cc2)cc1`: the 50% effective concentration (EC50) in test [1] was over 100 µM. Moreover, the Activity in test [2] came to 27%; in test [3], 31%.
`OC[C@H](Cc1ccccc1)Nc1nc(Oc2ccc3c(c2)CCC3)nc2c1ncn2Cc1cn(-c2ccccc2)nn1`: in test [1], the EC50 is over 100 µM. Besides, the Activity in test [2] turned out to be 57%; in test [3] it was 105%.
For `OC[C@H](Cc1ccccc1)Nc1nc(Oc2ccc3c(c2)CCC3)nc2c1ncn2Cc1ccc(-c2ccccc2)cc1`, in that order: 1.5 µM, 10% and 33%.
For `OC[C@H](Cc1ccccc1)Nc1nc(Oc2ccc3ccccc3c2)nc2c1ncn2Cc1ccc(-c2ccccc2)cc1`, in that order: 4.4 µM, 35% and 53%.
In the case of `c1ccc(-c2ccc(Cn3cnc4c(NCc5cccc6ccccc56)nc(Oc5ccc6c(c5)OCO6)nc43)cc2)cc1`, the 50% effective concentration (EC50) in test [1] is over 100 µM. Also, the Activity came to 34% in test [2] and 35% in test [3].
Take `CC[C@@H](CO)Nc1nc(Oc2ccc3c(c2)OCO3)nc2c1ncn2Cc1ccc(-c2ccccc2)cc1`: the EC50 in test [1] was over 100 µM. Also, the values for the Activity in test [2] and in test [3] were 32% and 70%, respectively.
Turning to `COc1cccc(Oc2nc(NCc3cccc4ccccc34)c3ncn(Cc4ccc(-c5ccccc5)cc4)c3n2)c1`, the concentration for a half-maximal effect (EC50) in test [1] is over 100 µM. In addition, the Activity turned out to be 29% in test [2] and 37% in test [3].
Turning to `COc1cccc(Oc2nc(N[C@H](CO)Cc3ccccc3)c3ncn(Cc4ccc(-c5ccccc5)cc4)c3n2)c1`, in test [1], the EC50 stood at 3.3 µM. The figures for the Activity in test [2] and in test [3] were 29% and 54%, respectively.
For `CC[C@@H](CO)Nc1nc(Oc2ccc3ccccc3c2)nc2c1ncn2Cc1ccc(-c2ccccc2)cc1`, in test [1], the EC50 came to 4 µM. Further, the Activity in test [2] came to 24%; in test [3] it was 41%.
As for `COc1ccc(Oc2nc(N[C@H](CO)Cc3ccccc3)c3ncn(Cc4ccc(-c5ccccc5)cc4)c3n2)cc1OC`, in test [1], the EC50 amounted to 3.6 µM. In addition, the Activity in test [2] came to 22%; in test [3], 55%.
As to `OC[C@H](Cc1ccccc1)Nc1nc(Oc2ccc3c(c2)OCO3)nc2c1ncn2Cc1ccc(-c2ccccc2)cc1`, in test [1], the EC50 was determined as 8.5 µM. The Activity in test [2] worked out at 39%; in test [3], 49%.
Turning to `OC[C@H](Cc1ccccc1)Nc1nc(Oc2ccc3c(c2)CCC3)nc2c1ncn2Cc1ccc(Oc2ccccc2)cc1`, the EC50 in test [1] was over 100 µM. The figures for the Activity in test [2] and in test [3] were 40% and 42%, respectively.
As for `CC(c1ccc(-c2ccccc2)cc1)n1cnc2c(N[C@H](CO)Cc3ccccc3)nc(Oc3ccc4c(c3)CCC4)nc21` (some centres not stated), in test [1], the 50% effective concentration (EC50) turned out to be 2.6 µM. Moreover, the Activity in test [2] turned out to be 36%; in test [3] it was 50%.
In the same order, the values of `COc1nc(N[C@H](CO)Cc2ccccc2)c2ncn(Cc3ccc(-c4ccccc4)cc3)c2n1` are 2.6 µM, 39% and 70%.
`OC[C@H](Cc1ccccc1)Nc1nc(Oc2cccc(C(F)(F)F)c2)nc2c1ncn2Cc1ccc(-c2ccccc2)cc1`: the EC50 in test [1] worked out at 2.9 µM. Also, the Activity in test [2] stood at 78%; in test [3] it was 81%.
As to `c1ccc(CCNc2nc(Oc3ccc4ccccc4c3)nc3c2ncn3Cc2ccc(-c3ccccc3)cc2)cc1`, the EC50 in test [1] was over 100 µM. Moreover, the Activity came to 86% in test [2] and 90% in test [3].
As for `COC(=O)[C@H](Cc1ccccc1)Nc1nc(Oc2ccc3ccccc3c2)nc2c1ncn2Cc1ccc(-c2ccccc2)cc1`, the Ratio EC50 in test [4] is 2. Further, in test [1], the EC50 stood at 0.65 µM. Further, the Activity in test [2] worked out at 17%; in test [3], 25%.
Take `OC[C@H](Cc1ccccc1)Nc1nc(Oc2ccc3c(c2)CCC3)nc2c1ncn2Cc1cn(Cc2ccccc2)nn1`: the half-maximal effective concentration (EC50) in test [1] is over 100 µM. Besides, the Activity was 62% in test [2] and 93% in test [3].
On to `c1ccc(-c2ccc(Cn3cnc4c(NCc5cccc6ccccc56)nc(Oc5cccc6ccccc56)nc43)cc2)cc1`, for which the half-maximal effective concentration (EC50) in test [1] is over 100 µM. Moreover, the Activity in test [2] and in test [3] was 20% throughout.
For `CC[C@@H](CO)Nc1nc(Oc2cccc3ccccc23)nc2c1ncn2Cc1ccc(-c2ccccc2)cc1`, the EC50 in test [1] is 1.3 µM. Further, the figures for the Activity in test [2] and in test [3] were 15% and 22%, respectively.
For `CC[C@@H](CO)Nc1nc(Oc2ccc3c(c2)CCC3)nc2c1ncn2Cc1ccc(-c2ccccc2)cc1`, in that order: 4.5 µM, 57% and 90%.
In the same order, the values of `OC[C@H](Cc1ccccc1)Nc1nc(Oc2ccc3c(c2)CCC3)nc2c1ncn2Cc1ccc(-c2ccccc2F)cc1` are over 100 µM, 47% and 81%.
Regarding `COc1ccc(Cn2cc(Cn3cnc4c(N[C@H](CO)Cc5ccccc5)nc(Oc5ccc6c(c5)CCC6)nc43)nn2)cc1`, the half-maximal effective concentration (EC50) in test [1] was over 100 µM. The Activity amounted to 75% in test [2] and 98% in test [3].
For `OC[C@H](Cc1ccccc1)Nc1nc(Oc2cccc3ccccc23)nc2c1ncn2Cc1ccc(-c2ccccc2)cc1`, in that order: 6.6 µM, 24% and 35%.
For the compound `OC[C@H](Cc1ccccc1)Nc1nc(N2CCOCC2)nc2c1ncn2Cc1ccc(-c2ccccc2)cc1`, the EC50 in test [1] came to 1.5 µM. Moreover, the Activity in test [2] was 71%; in test [3], 98%.
For `COc1cccc(Oc2nc(NCCc3ccccc3)c3ncn(Cc4ccc(-c5ccccc5)cc4)c3n2)c1`, in that order: over 100 µM, 40% and 46%.

Usually EC50 stands for the concentration that produces a half-maximal response.

The values above are taken from ChEMBL document CHEMBL3627670, “Structure-activity relationship studies of QS11, a small molecule Wnt synergistic agonist” (Bioorg Med Chem Lett, 2015).
